Calls of active or inactive are those of the source. No cut-off for these calls is given here.
Key:
Rattus norvegicus [1] = test: Antiinflammatory activity in Wistar rat assessed as inhibition of FCA-induced paw edema at 2.04 mg/kg, po administered on days 13 post FCA-challenge measured up to days 28 relative to control; format: functional
Procedure, shortened: (§1)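 Male Wistar rats (200–250 g), n = 6 per group. Complete Freund's adjuvant, 0.1 ml, injected sub-plantar into left hind paw on day 1. Oral dosing as 0.25% sodium CMC suspension, days 13–28. Body weight, joint diameter (digital vernier caliper) and paw volume (plethysmometer) recorded on days 0, 3, 7, 12, 15, 19, 21 and 28. Edema inhibition = 1 − (Vt/Vc) × 100, using mean relative paw-volume change versus arthritic controls. Mean ± SEM; two-way ANOVA with Bonferroni post test.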

Rattus norvegicus [2] = test: Antiarthritic activity in Wistar rat assessed as inhibition of FCA-induced subcutaneous inflammation of tibio-torsal joint at 2.04 mg/kg, po administered on day 13 post FCA-challenge measured on day 28 by hematoxylin and eosin staining method relative to control; format: functional, organism-based; set-up: dose 2.04 mg/kg
Procedure, shortened: (§2)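 Male Wistar rats, arthritis induced by sub-plantar FCA and oral dosing on days 13–28. Animals sacrificed on day 28. Ankle joints fixed 24 h in 10% buffered formalin, decalcified in 5% formic acid, paraffin-embedded and sectioned at 5 μm. H&E-stained sections read by light microscopy for synovial hyperplasia, pannus, joint-space destruction, inflammatory cell infiltration and synovitis.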

Rattus norvegicus [3] = test: Gastrointestinal toxicity against fasted Wistar rat assessed as ulcer index at 20.4 mg/kg, po (reference value: 1.78 +/- 0.6); format: organism-based; set-up: dose 20.4 mg/kg, route oral; conditions: in vivo
Rattus norvegicus [4] = test: Antiarthritic activity against FCA-induced arthritis in Wistar rat assessed as increase in body weight at 2.04 mg/kg, po administered from day 13 post FCA-challenge measured after 28 days relative to control; format: functional, organism-based; set-up: dose 2.04 mg/kg; procedure, shortened: as §1
Rattus norvegicus [5] = test: Antiarthritic activity against FCA-induced arthritis in Wistar rat assessed as reduction in joint diameter at 2.04 mg/kg, po administered from day 13 post FCA-challenge measured up to day 28 relative to control; format: functional, organism-based; set-up: dose 2.04 mg/kg; procedure, shortened: as §1
Rattus norvegicus [6] = test: Antiarthritic activity against FCA-induced arthritis in Wistar rat assessed as reduction in joint diameter at 5 mg/kg, po administered from day 13 post FCA-challenge measured from day 15 to day 28 relative to control; format: functional, organism-based; set-up: dose 5 mg/kg; procedure, shortened: as §1
Rattus norvegicus [7] = test: Antiarthritic activity against FCA-induced arthritis in Wistar rat assessed as increase in body weight at 5 mg/kg, po administered from day 13 post FCA-challenge measured after 28 days relative to control; format: functional, organism-based; set-up: dose 5 mg/kg; procedure, shortened: as §1
Rattus norvegicus [8] = test: Antiarthritic activity in Wistar rat assessed as inhibition of FCA-induced subcutaneous inflammation of tibio-torsal joint at 5 mg/kg, po administered on day 13 post FCA-challenge measured on day 28 by hematoxylin and eosin staining method relative to control; format: functional, organism-based; set-up: dose 5 mg/kg; procedure, shortened: as §2
Rattus norvegicus [9] = test: Gastrointestinal toxicity against fasted Wistar rat assessed as ulcer index at 50 mg/kg, po (reference value: 1.78 +/- 0.6); format: organism-based; set-up: dose 50 mg/kg, route oral; conditions: in vivo
Rattus norvegicus [10] = test: Antiinflammatory activity in Wistar rat assessed as inhibition of FCA-induced paw edema at 5 mg/kg, po administered on days 13 post FCA-challenge measured up to days 28 relative to control; format: functional; procedure, shortened: as §1
[11] = n-octanol-phosphate buffer distribution coefficient, log P of the compound at pH 7.4; format: physicochemical
Procedure, shortened: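 Shake-flask partitioning between n-octanol and phosphate buffer pH 7.4, with UV spectrophotometric quantification.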

[12] = Half life in phosphate buffer at pH 7.4; format: physicochemical
Procedure, shortened: (§3)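 Same procedure in phosphate buffer pH 7.4 at 37 °C, followed over 4.5 h. UV read at 230 nm (prodrug remaining) and 258 nm (diacerein released). First-order rate constants taken from plots; mean K and SD from three readings, with half-life derived from these.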

[13] = Half life in Wistar rat small intestine homogenate; format: ADME, tissue-based
Procedure, shortened: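 Small intestine from an ether-anaesthetized male Wistar rat, homogenized with its contents and diluted to half with phosphate buffer pH 7.4. Prodrug stock 0.8 ml plus homogenate 0.2 ml, 37 °C for 4.5 h. Centrifuged and filtered, then UV read at 230 nm (prodrug) and 258 nm (diacerein) against phosphate buffer blank. First-order K averaged over three readings.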

[14] = Chemical stability in HCl buffer up to 3 hrs at pH 1.2; format: physicochemical; conditions: pH 1.2, 3 h
Procedure, shortened: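 10 mg prodrug in 100 ml HCl buffer pH 1.2, held at 37 ± 1 °C with occasional stirring. 5 ml aliquots withdrawn over 0–180 min, each replaced with fresh buffer. Samples read directly by UV at 232 nm (intact prodrug) and 259 nm (released diacerein). Triplicate runs.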

Rattus norvegicus [15] = test: Antiarthritic activity against FCA-induced arthritis in Wistar rat assessed as increase in body weight at 6.8 mg/kg, po administered from day 13 post FCA-challenge measured after 28 days relative to control; format: functional, organism-based; set-up: dose 6.8 mg/kg; procedure, shortened: as §1
Rattus norvegicus [16] = test: Antiarthritic activity in Wistar rat assessed as inhibition of FCA-induced inflammatory cell infiltration in subcutaneous tissue of tibio-torsal joint at 6.8 mg/kg, po administered on day 13 post FCA-challenge measured on day 28 by hematoxylin and eosin staining method relative to control; format: functional, organism-based; set-up: dose 6.8 mg/kg; procedure, shortened: as §2
[17] = Chemical stability in HCl buffer over 3 hrs at pH 1.2; conditions: pH 1.2, 3 h
Rattus norvegicus [18] = test: Antiarthritic activity against FCA-induced arthritis in Wistar rat assessed as reduction in joint diameter at 6.8 mg/kg, po administered from day 13 post FCA-challenge measured up to day 28 relative to control; format: functional, organism-based; set-up: dose 6.8 mg/kg; procedure, shortened: as §1
Stomach = test: Metabolic stability in Wistar rat stomach homogenate over 4.5 hrs; format: ADME, tissue-based; conditions: tissue homogenate
Procedure, shortened: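 Rat stomach homogenized with its contents and diluted to half with HCl buffer pH 1.2. Prodrug stock 100 μg/ml in HCl buffer; 0.8 ml stock plus 0.2 ml homogenate incubated at 37 °C. Samples centrifuged at 10,000 rpm, 4 °C, 10 min, then filtered. UV read at 232/259 nm against HCl buffer blank; quantified from calibration curves.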

Rattus norvegicus [19] = test: Antiinflammatory activity in Wistar rat assessed as inhibition of FCA-induced paw edema at 6.8 mg/kg, po administered on days 13 post FCA-challenge measured up to days 28 relative to control; format: functional; procedure, shortened: as §1
Rattus norvegicus [20] = test: Antiarthritic activity in Wistar rat assessed as inhibition of FCA-induced mononuclear cell infiltration in synovial tissue of tibio-torsal joint at 6.8 mg/kg, po administered on day 13 post FCA-challenge measured on day 28 by hematoxylin and eosin staining method relative to control; format: functional, organism-based; set-up: dose 6.8 mg/kg; procedure, shortened: as §2
[21] = Prodrug conversion in phosphate buffer assessed as diacerein released after 30 mins at pH 7.4; format: physicochemical; conditions: pH 7.4, 0.5 h; procedure, shortened: as §3
Rattus norvegicus [22] = test: Gastrointestinal toxicity against fasted Wistar rat assessed as ulcer index at 68 mg/kg, po (reference value: 1.78 +/- 0.6); format: organism-based; set-up: dose 68 mg/kg, route oral; conditions: in vivo

Cc1ccc(C(C)C)c(O)c1 [THYMOL]
inhibition in vivo at 2.04 mg/kg (Rattus norvegicus [1]): 9.1%
inhibition (Rattus norvegicus [2]): inactive
UI (Rattus norvegicus [3]): 1.98
Activity (Rattus norvegicus [4]): inactive
Activity (Rattus norvegicus [5]): Active

CC(=O)Oc1cccc2c1C(=O)c1c(OC(C)=O)cc(C(=O)O)cc1C2=O [DIACEREIN]
Activity (Rattus norvegicus [6]): Active
Activity (Rattus norvegicus [7]): Active
inhibition (Rattus norvegicus [8]): inactive
UI (Rattus norvegicus [9]): 6.03
inhibition in vivo at 5 mg/kg (Rattus norvegicus [10]): 56.9%
logD [11]: 0.46

CC(=O)Oc1cccc2c1C(=O)c1c(OC(C)=O)cc(C(=O)Oc3cc(C)ccc3C(C)C)cc1C2=O
half-life [12]: 3.22 h
half-life [13]: 2.8 h
Stability [14]: Stable
Activity (Rattus norvegicus [15]): Active
inhibition (Rattus norvegicus [16]): Active
Stability [17]: Stable
Activity (Rattus norvegicus [18]): Active
Stability (Stomach): Stable
inhibition in vivo at 6.8 mg/kg (Rattus norvegicus [19]): 78.9%
inhibition (Rattus norvegicus [20]): inactive
Drug metabolism [21]: Active
UI (Rattus norvegicus [22]): 4.17
logD [11]: 0.565

Reference: ChEMBL document CHEMBL2311422, “Studies on synthesis, stability, release and pharmacodynamic profile of a novel diacerein-thymol prodrug” (Bioorg Med Chem Lett, 2013)
